Assay results: ChEMBL document CHEMBL1255376, “Comparative surveillance study of telavancin activity against recently collected gram-positive clinical isolates from across the United States” (2008)
In brackets after ≈: the same amount, converted by molar mass.

Columns and labels:
Assay type in all cases: functional
Staphylococcus aureus [1] = experiment: Antibacterial activity against methicillin-susceptible Staphylococcus aureus clinical isolate by broth microdilution method
Procedure, shortened: (§1)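 MICs by CLSI broth microdilution in frozen trays pre-loaded with serial dilutions of each agent. Quality-control strains run in parallel: E. faecalis ATCC 29212 and ATCC 51299, S. aureus ATCC 29213, S. pneumoniae ATCC 49619. Comparator susceptibility categories follow CLSI breakpoints. Methicillin resistance in staphylococci assigned from the oxacillin MIC.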

Streptococcus pneumoniae [2] = experiment: Antibacterial activity against penicillin resistant Streptococcus pneumoniae clinical isolate by broth microdilution method; procedure, shortened: as §1
Staphylococcus aureus [3] = experiment: Antibacterial activity against vancomycin-, methicillin-resistant Staphylococcus aureus VRS2 by broth microdilution method
Procedure, shortened: (§2)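 VISA and VRSA strains from the NARSA repository were tested separately from the surveillance isolates. MICs by CLSI broth microdilution in frozen trays with serial dilutions. Quality-control strains run in parallel. Susceptibility categories follow CLSI breakpoints, and methicillin resistance was assigned from the oxacillin MIC.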

Streptococcus pneumoniae [4] = experiment: Antibacterial activity against penicillin susceptible Streptococcus pneumoniae clinical isolate by broth microdilution method; procedure, shortened: as §1
Streptococcus pyogenes = experiment: Antibacterial activity against Streptococcus pyogenes clinical isolate by broth microdilution method
Procedure, shortened: (§3)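 MIC by CLSI broth microdilution in frozen microtiter trays holding serial dilutions of each agent, prepared from standard laboratory powders. E. faecalis ATCC 29212 and ATCC 51299, S. aureus ATCC 29213 and S. pneumoniae ATCC 49619 run in parallel as quality-control strains. Comparator susceptibility interpreted with CLSI breakpoints.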

Streptococcus mitis = experiment: Antibacterial activity against Streptococcus mitis clinical isolate by broth microdilution method; procedure, shortened: as §3
Staphylococcus capitis [5] = experiment: Antibacterial activity against daptomycin-nonsusceptible Staphylococcus capitis isolate 1285355 by broth microdilution method; procedure, shortened: as §3
Streptococcus oralis = experiment: Antibacterial activity against Streptococcus oralis clinical isolate by broth microdilution method; procedure, shortened: as §3
Staphylococcus aureus [6] = experiment: Antibacterial activity against vancomycin-intermediate methicillin-resistant Staphylococcus aureus NRS17 by broth microdilution method; procedure, shortened: as §2
Staphylococcus xylosus [7] = experiment: Antibacterial activity against methicillin-susceptible coagulase-negative Staphylococcus xylosus clinical isolate by broth microdilution method; procedure, shortened: as §1
Staphylococcus simulans [8] = experiment: Antibacterial activity against methicillin-susceptible coagulase-negative Staphylococcus simulans clinical isolate by broth microdilution method; procedure, shortened: as §1
[9] = test system: Staphylococcus saprophyticus; experiment: Antibacterial activity against methicillin-resistant coagulase-negative Staphylococcus saprophyticus clinical isolate by broth microdilution method; procedure, shortened: as §1
Enterococcus faecium [10] = experiment: Antibacterial activity against vancomycin- and teichoplanin-nonsusceptible Enterococcus faecium clinical isolate by broth microdilution method; procedure, shortened: as §1
[11] = test system: Staphylococcus epidermidis; experiment: Antibacterial activity against methicillin-resistant coagulase-negative Staphylococcus epidermidis clinical isolate by broth microdilution method; procedure, shortened: as §1
Staphylococcus xylosus [12] = experiment: Antibacterial activity against methicillin-resistant coagulase-negative Staphylococcus xylosus clinical isolate by broth microdilution method; procedure, shortened: as §1
Staphylococcus aureus [13] = experiment: Antibacterial activity against vancomycin-, methicillin-resistant Staphylococcus aureus VRS3 by broth microdilution method; procedure, shortened: as §2
Staphylococcus [14] = experiment: Antibacterial activity against methicillin-susceptible coagulase-negative unspeciated Staphylococcus clinical isolate by broth microdilution method; procedure, shortened: as §1
Streptococcus pneumoniae [15] = experiment: Antibacterial activity against penicillin intermediate Streptococcus pneumoniae clinical isolate by broth microdilution method; procedure, shortened: as §1
Enterococcus faecalis [16] = experiment: Antibacterial activity against vancomycin-resistant and teichoplanin-susceptible Enterococcus faecalis clinical isolate by broth microdilution method; procedure, shortened: as §1
[17] = test system: Staphylococcus haemolyticus; experiment: Antibacterial activity against methicillin-susceptible coagulase-negative Staphylococcus haemolyticus clinical isolate by broth microdilution method; procedure, shortened: as §1
Staphylococcus simulans [18] = experiment: Antibacterial activity against methicillin-resistant coagulase-negative Staphylococcus simulans clinical isolate by broth microdilution method; procedure, shortened: as §1
Staphylococcus [19] = experiment: Antibacterial activity against daptomycin-nonsusceptible coagulase-negative Staphylococcus isolate 1285835 by broth microdilution method; procedure, shortened: as §3
Enterococcus faecalis [20] = experiment: Antibacterial activity against vancomycin- and teichoplanin-nonsusceptible Enterococcus faecalis clinical isolate by broth microdilution method; procedure, shortened: as §1
Staphylococcus warneri [21] = experiment: Antibacterial activity against methicillin-susceptible coagulase-negative Staphylococcus warneri clinical isolate by broth microdilution method; procedure, shortened: as §1
Staphylococcus aureus [22] = experiment: Antibacterial activity against methicillin-resistant Staphylococcus aureus clinical isolate by broth microdilution method; procedure, shortened: as §1
[23] = test system: Staphylococcus saprophyticus; experiment: Antibacterial activity against methicillin-susceptible coagulase-negative Staphylococcus saprophyticus clinical isolate by broth microdilution method; procedure, shortened: as §1
Staphylococcus cohnii [24] = experiment: Antibacterial activity against methicillin-susceptible coagulase-negative Staphylococcus cohnii clinical isolate by broth microdilution method; procedure, shortened: as §1
Staphylococcus cohnii [25] = experiment: Antibacterial activity against methicillin-resistant coagulase-negative Staphylococcus cohnii clinical isolate by broth microdilution method; procedure, shortened: as §1
[26] = Antibacterial activity against Streptococcus sp. Group G clinical isolate by broth microdilution method; procedure, shortened: as §3
Streptococcus sp. = experiment: Antibacterial activity against Streptococcus sp. Group F clinical isolate by broth microdilution method
Procedure, shortened: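 MIC by CLSI broth microdilution in frozen microtiter trays holding serial dilutions of each agent, prepared from standard laboratory powders. Comparator susceptibility interpreted with CLSI breakpoints.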

Enterococcus faecium [27] = experiment: Antibacterial activity against vancomycin-susceptible Enterococcus faecium clinical isolate by broth microdilution method; procedure, shortened: as §3
Staphylococcus capitis [28] = experiment: Antibacterial activity against methicillin-resistant coagulase-negative Staphylococcus capitis clinical isolate by broth microdilution method; procedure, shortened: as §1
Staphylococcus hominis [29] = experiment: Antibacterial activity against methicillin-susceptible coagulase-negative Staphylococcus hominis clinical isolate by broth microdilution method; procedure, shortened: as §1
Staphylococcus hominis [30] = experiment: Antibacterial activity against methicillin-resistant coagulase-negative Staphylococcus hominis clinical isolate by broth microdilution method; procedure, shortened: as §1
Streptococcus sanguinis = experiment: Antibacterial activity against Streptococcus sanguinis clinical isolate by broth microdilution method; procedure, shortened: as §3
Mammaliicoccus sciuri = experiment: Antibacterial activity against methicillin-resistant coagulase-negative Staphylococcus sciuri clinical isolate by broth microdilution method; procedure, shortened: as §1
Enterococcus faecium [31] = experiment: Antibacterial activity against vancomycin-resistant and teichoplanin-susceptible Enterococcus faecium clinical isolate by broth microdilution method; procedure, shortened: as §1
Staphylococcus warneri [32] = experiment: Antibacterial activity against methicillin-resistant coagulase-negative Staphylococcus warneri clinical isolate by broth microdilution method; procedure, shortened: as §1

`CN[C@H](CC(C)C)C(=O)N[C@H]1C(=O)N[C@@H](CC(N)=O)C(=O)N[C@H]2C(=O)N[C@H]3C(=O)N[C@H](C(=O)N[C@H](C(=O)O)c4cc(O)cc(O)c4-c4cc3ccc4O)[C@H](O)c3ccc(c(Cl)c3)Oc3cc2cc(c3O[C@@H]2O[C@H](CO)[C@@H](O)[C@H](O)[C@H]2O[C@H]2C[C@](C)(N)[C@H](O)[C@H](C)O2)Oc2ccc(cc2Cl)[C@H]1O` [VANCOMYCIN] gave an MIC50 (Staphylococcus aureus [1]) of 1 µg/mL (≈ 0.69 µM), an MIC90 (Staphylococcus aureus [1]) of 1 µg/mL (≈ 0.69 µM) and an MIC (Streptococcus pneumoniae [2]) of 0.25 µg/mL (≈ 0.173 µM). For the same molecule, the MIC50 (Streptococcus pneumoniae [2]) was 0.25 µg/mL (≈ 0.173 µM), the MIC90 (Streptococcus pneumoniae [2]) was 0.5 µg/mL (≈ 0.345 µM) and the MIC (Staphylococcus aureus [3]) was 32 µg/mL (≈ 22.1 µM). It also gave an MIC50 (Streptococcus pneumoniae [4]) of 0.25 µg/mL (≈ 0.173 µM), an MIC90 (Streptococcus pneumoniae [4]) of 0.5 µg/mL (≈ 0.345 µM) and an MIC (Streptococcus pyogenes) of 0.25 µg/mL (≈ 0.173 µM). The MIC50 (Streptococcus pyogenes) was 0.25 µg/mL (≈ 0.173 µM), the MIC90 (Streptococcus pyogenes) was 0.5 µg/mL (≈ 0.345 µM) and the MIC50 (Streptococcus mitis) was 0.5 µg/mL (≈ 0.345 µM). For the same molecule, the MIC90 (Streptococcus mitis) was 0.5 µg/mL (≈ 0.345 µM), the MIC (Staphylococcus capitis [5]) was 2 µg/mL (≈ 1.38 µM) and the MIC50 (Streptococcus oralis) was 0.5 µg/mL (≈ 0.345 µM). It also gave an MIC90 (Streptococcus oralis) of 0.5 µg/mL (≈ 0.345 µM), an MIC (Staphylococcus aureus [6]) of 8 µg/mL (≈ 5.52 µM) and an MIC50 (Staphylococcus xylosus [7]) of 1 µg/mL (≈ 0.69 µM). The MIC90 (Staphylococcus xylosus [7]) was 2 µg/mL (≈ 1.38 µM), the MIC50 (Staphylococcus simulans [8]) was 1 µg/mL (≈ 0.69 µM) and the MIC90 (Staphylococcus simulans [8]) was 2 µg/mL (≈ 1.38 µM). The MIC50 [9] was 2 µg/mL (≈ 1.38 µM), the MIC90 [9] was 2 µg/mL (≈ 1.38 µM) and the MIC50 (Enterococcus faecium [10]) was 512 µg/mL (≈ 353 µM). For the same molecule, the MIC90 (Enterococcus faecium [10]) was 512 µg/mL (≈ 353 µM), the MIC50 [11] was 2 µg/mL (≈ 1.38 µM) and the MIC90 [11] was 2 µg/mL (≈ 1.38 µM). The MIC50 (Staphylococcus xylosus [12]) was 2 µg/mL (≈ 1.38 µM), the MIC90 (Staphylococcus xylosus [12]) was 2 µg/mL (≈ 1.38 µM) and the MIC (Staphylococcus aureus [13]) was > 32 µg/mL. The MIC50 (Staphylococcus [14]) was 1 µg/mL (≈ 0.69 µM), the MIC90 (Staphylococcus [14]) was 2 µg/mL (≈ 1.38 µM) and the MIC (Streptococcus pneumoniae [15]) was 0.25 µg/mL (≈ 0.173 µM). The MIC50 (Streptococcus pneumoniae [15]) was 0.25 µg/mL (≈ 0.173 µM), the MIC90 (Streptococcus pneumoniae [15]) was 0.5 µg/mL (≈ 0.345 µM) and the MIC (Enterococcus faecalis [16]) was 32 µg/mL (≈ 22.1 µM). For the same molecule, the MIC50 [17] was 1 µg/mL (≈ 0.69 µM), the MIC90 [17] was 2 µg/mL (≈ 1.38 µM) and the MIC50 (Staphylococcus simulans [18]) was 2 µg/mL (≈ 1.38 µM). For the same molecule, the MIC90 (Staphylococcus simulans [18]) was 2 µg/mL (≈ 1.38 µM), the MIC (Staphylococcus [19]) was 2 µg/mL (≈ 1.38 µM) and the MIC50 (Enterococcus faecalis [20]) was 512 µg/mL (≈ 353 µM). The MIC90 (Enterococcus faecalis [20]) was > 512 µg/mL, the MIC50 (Staphylococcus warneri [21]) was 1 µg/mL (≈ 0.69 µM) and the MIC90 (Staphylococcus warneri [21]) was 2 µg/mL (≈ 1.38 µM). The MIC50 (Staphylococcus aureus [22]) was 1 µg/mL (≈ 0.69 µM), the MIC90 (Staphylococcus aureus [22]) was 1 µg/mL (≈ 0.69 µM) and the MIC50 [23] was 1 µg/mL (≈ 0.69 µM). For the same molecule, the MIC90 [23] was 2 µg/mL (≈ 1.38 µM), the MIC50 (Staphylococcus cohnii [24]) was 1 µg/mL (≈ 0.69 µM) and the MIC90 (Staphylococcus cohnii [24]) was 2 µg/mL (≈ 1.38 µM). The MIC50 (Staphylococcus cohnii [25]) was 2 µg/mL (≈ 1.38 µM), the MIC90 (Staphylococcus cohnii [25]) was 2 µg/mL (≈ 1.38 µM) and the MIC [26] was 0.25 µg/mL (≈ 0.173 µM). For the same molecule, the MIC50 [26] was 0.25 µg/mL (≈ 0.173 µM), the MIC90 [26] was 0.5 µg/mL (≈ 0.345 µM) and the MIC (Streptococcus sp.) was 0.25 µg/mL (≈ 0.173 µM). For the same molecule, the MIC50 (Streptococcus sp.) was 0.25 µg/mL (≈ 0.173 µM), the MIC90 (Streptococcus sp.) was 0.5 µg/mL (≈ 0.345 µM) and the MIC (Enterococcus faecium [27]) was ≤ 0.5 µg/mL. The MIC50 (Enterococcus faecium [27]) was ≤ 0.5 µg/mL, the MIC90 (Enterococcus faecium [27]) was 1 µg/mL (≈ 0.69 µM) and the MIC50 (Staphylococcus capitis [28]) was 2 µg/mL (≈ 1.38 µM). The MIC90 (Staphylococcus capitis [28]) was 2 µg/mL (≈ 1.38 µM), the MIC50 (Staphylococcus hominis [29]) was 1 µg/mL (≈ 0.69 µM) and the MIC90 (Staphylococcus hominis [29]) was 2 µg/mL (≈ 1.38 µM). For the same molecule, the MIC50 (Staphylococcus hominis [30]) was 2 µg/mL (≈ 1.38 µM), the MIC90 (Staphylococcus hominis [30]) was 2 µg/mL (≈ 1.38 µM) and the MIC50 (Streptococcus sanguinis) was 0.5 µg/mL (≈ 0.345 µM). It also gave an MIC90 (Streptococcus sanguinis) of 0.5 µg/mL (≈ 0.345 µM), an MIC50 (Mammaliicoccus sciuri) of 2 µg/mL (≈ 1.38 µM) and an MIC90 (Mammaliicoccus sciuri) of 2 µg/mL (≈ 1.38 µM). The MIC50 (Enterococcus faecium [31]) was 128 µg/mL (≈ 88.3 µM), the MIC90 (Enterococcus faecium [31]) was 512 µg/mL (≈ 353 µM) and the MIC50 (Staphylococcus warneri [32]) was 2 µg/mL (≈ 1.38 µM). For the same molecule, the MIC90 (Staphylococcus warneri [32]) was 2 µg/mL (≈ 1.38 µM).
